For 1 molecule, inhibition results are on record in ChEMBL document CHEMBL2417369, “Synthesis and evaluation of heteroaryl substituted diazaspirocycles as scaffolds to probe the ATP-binding site of protein kinases” (Bioorg Med Chem, 2013).

In assay [1] the target is Protein kinase C (PKC) (Homo sapiens) (UniProt O94806+P41743+P17252+P05129+Q05655+P05771+Q05513+Q02156+P24723+Q15139+Q04759). Briefly: Inhibition of PKC (unknown origin) at 30 uM by microfluidic mobility shift assay relative to control. An outline of the steps: (§1)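 Single-point screen in a 24-enzyme kinase panel using a microfluidic assay. Each compound was tested at […] with ATP at roughly the Km for each enzyme. The pan-AGC inhibitor H-89 served as an internal control on every plate.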

Assay [2] deals with Tyrosine-protein kinase Lck (Homo sapiens, UniProt P06239). Briefly: Inhibition of LCK (unknown origin) at 30 uM by microfluidic mobility shift assay relative to control. An outline of the steps: as §1
Assay [3] addresses Tyrosine-protein kinase Fyn (Homo sapiens, UniProt P06241). Nature of the assay: Inhibition of FYN (unknown origin) at 30 uM by microfluidic mobility shift assay relative to control. An outline of the steps:
as §1

The species entered for the next assay is Homo sapiens. Briefly: Inhibition of PKA (unknown origin) at 30 uM by microfluidic mobility shift assay relative to control. An outline of the steps: as §1
Assay [4] deals with Tyrosine-protein kinase Lyn (Homo sapiens, UniProt P07948). Briefly: Inhibition of LYN (unknown origin) at 30 uM by microfluidic mobility shift assay relative to control. An outline of the steps: as §1
Assay [5] addresses Proto-oncogene tyrosine-protein kinase Src (Homo sapiens, UniProt P12931). Briefly: Inhibition of SRC (unknown origin) at 30 uM by microfluidic mobility shift assay relative to control. An outline of the steps: as §1
Assay [6] concerns the target Insulin receptor (Homo sapiens) (UniProt P06213). Briefly: Inhibition of INSR (unknown origin) at 30 uM by microfluidic mobility shift assay relative to control. An outline of the steps: as §1

SMILES strings stand for the structures.

Insulin receptor (Homo sapiens), sequence (P06213 28-758 limits assumed): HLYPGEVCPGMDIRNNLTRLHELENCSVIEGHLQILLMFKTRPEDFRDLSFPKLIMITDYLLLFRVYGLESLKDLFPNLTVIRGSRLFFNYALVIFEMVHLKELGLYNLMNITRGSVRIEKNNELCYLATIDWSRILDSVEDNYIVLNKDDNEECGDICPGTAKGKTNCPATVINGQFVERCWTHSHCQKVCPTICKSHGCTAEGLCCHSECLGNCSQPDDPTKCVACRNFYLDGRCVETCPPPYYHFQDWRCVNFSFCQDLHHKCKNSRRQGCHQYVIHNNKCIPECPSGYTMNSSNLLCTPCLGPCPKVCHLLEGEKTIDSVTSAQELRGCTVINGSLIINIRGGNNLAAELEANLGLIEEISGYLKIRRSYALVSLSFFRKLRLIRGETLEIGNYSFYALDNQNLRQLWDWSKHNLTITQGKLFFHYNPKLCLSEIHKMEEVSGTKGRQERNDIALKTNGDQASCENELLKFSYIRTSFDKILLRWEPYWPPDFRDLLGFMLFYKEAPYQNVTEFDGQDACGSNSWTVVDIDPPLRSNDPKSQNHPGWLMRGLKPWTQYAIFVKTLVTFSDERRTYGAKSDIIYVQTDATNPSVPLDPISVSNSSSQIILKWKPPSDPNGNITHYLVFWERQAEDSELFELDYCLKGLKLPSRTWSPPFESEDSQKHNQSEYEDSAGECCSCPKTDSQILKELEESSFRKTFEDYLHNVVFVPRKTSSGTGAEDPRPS
Insulin receptor (Homo sapiens), sequence (P06213 763-1382 limits assumed): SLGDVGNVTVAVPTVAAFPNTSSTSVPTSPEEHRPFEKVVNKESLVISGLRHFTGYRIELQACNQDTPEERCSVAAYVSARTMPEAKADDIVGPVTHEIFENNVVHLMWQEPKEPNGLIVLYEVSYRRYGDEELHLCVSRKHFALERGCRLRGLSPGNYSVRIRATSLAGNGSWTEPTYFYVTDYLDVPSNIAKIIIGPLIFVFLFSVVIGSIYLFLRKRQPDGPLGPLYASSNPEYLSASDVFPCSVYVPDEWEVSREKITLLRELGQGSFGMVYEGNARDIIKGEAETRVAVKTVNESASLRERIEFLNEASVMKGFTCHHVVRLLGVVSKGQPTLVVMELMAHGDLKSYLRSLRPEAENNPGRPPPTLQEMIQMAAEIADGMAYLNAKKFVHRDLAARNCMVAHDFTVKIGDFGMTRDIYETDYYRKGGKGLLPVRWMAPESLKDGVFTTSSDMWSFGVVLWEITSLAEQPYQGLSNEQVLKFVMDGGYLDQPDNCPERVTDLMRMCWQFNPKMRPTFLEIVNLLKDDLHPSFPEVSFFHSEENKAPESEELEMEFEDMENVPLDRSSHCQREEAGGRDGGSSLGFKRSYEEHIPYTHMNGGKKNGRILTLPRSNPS
Tyrosine-protein kinase Lck, sequence (P06239 2-509 limits assumed): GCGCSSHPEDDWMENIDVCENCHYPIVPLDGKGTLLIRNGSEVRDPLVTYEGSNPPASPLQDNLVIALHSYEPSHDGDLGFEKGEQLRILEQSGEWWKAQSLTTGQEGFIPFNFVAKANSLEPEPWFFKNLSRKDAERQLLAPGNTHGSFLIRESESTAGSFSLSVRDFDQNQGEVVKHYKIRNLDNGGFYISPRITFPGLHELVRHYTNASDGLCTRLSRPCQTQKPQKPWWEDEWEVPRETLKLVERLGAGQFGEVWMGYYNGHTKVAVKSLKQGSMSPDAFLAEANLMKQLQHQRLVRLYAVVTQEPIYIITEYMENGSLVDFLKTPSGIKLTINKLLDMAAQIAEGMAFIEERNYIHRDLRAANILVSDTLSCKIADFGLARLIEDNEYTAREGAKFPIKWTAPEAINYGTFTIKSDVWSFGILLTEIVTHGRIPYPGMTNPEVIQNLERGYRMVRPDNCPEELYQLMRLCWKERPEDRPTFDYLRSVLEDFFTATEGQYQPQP
Tyrosine-protein kinase Lyn, sequence (P07948 2-512 limits assumed): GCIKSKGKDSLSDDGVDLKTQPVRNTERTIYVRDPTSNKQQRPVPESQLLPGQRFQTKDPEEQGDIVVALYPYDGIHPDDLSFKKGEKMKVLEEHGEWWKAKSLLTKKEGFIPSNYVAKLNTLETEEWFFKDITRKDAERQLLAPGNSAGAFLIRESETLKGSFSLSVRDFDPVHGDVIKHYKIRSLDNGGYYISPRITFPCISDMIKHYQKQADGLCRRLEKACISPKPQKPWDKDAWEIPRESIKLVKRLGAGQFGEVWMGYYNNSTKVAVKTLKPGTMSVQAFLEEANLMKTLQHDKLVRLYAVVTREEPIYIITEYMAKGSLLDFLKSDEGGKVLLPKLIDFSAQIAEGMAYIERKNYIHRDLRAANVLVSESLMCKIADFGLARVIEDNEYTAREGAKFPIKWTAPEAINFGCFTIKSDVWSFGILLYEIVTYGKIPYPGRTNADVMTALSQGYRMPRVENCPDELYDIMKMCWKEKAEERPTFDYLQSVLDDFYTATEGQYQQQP
Proto-oncogene tyrosine-protein kinase Src, sequence (P12931 2-536 limits assumed): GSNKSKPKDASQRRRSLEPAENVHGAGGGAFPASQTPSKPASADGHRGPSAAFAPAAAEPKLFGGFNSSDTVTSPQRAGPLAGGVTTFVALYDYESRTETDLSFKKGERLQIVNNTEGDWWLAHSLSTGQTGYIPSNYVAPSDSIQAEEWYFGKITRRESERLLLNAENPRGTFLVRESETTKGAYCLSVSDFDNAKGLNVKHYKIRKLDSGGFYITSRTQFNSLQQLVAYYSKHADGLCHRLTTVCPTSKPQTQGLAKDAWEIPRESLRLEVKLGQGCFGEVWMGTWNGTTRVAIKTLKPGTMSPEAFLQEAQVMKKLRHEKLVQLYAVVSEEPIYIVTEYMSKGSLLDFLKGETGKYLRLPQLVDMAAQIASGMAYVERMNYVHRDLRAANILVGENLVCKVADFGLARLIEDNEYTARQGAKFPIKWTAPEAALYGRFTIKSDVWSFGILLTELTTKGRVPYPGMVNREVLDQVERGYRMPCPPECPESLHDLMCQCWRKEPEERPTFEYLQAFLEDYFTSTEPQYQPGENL
Tyrosine-protein kinase Fyn, sequence (P06241 2-537 limits assumed): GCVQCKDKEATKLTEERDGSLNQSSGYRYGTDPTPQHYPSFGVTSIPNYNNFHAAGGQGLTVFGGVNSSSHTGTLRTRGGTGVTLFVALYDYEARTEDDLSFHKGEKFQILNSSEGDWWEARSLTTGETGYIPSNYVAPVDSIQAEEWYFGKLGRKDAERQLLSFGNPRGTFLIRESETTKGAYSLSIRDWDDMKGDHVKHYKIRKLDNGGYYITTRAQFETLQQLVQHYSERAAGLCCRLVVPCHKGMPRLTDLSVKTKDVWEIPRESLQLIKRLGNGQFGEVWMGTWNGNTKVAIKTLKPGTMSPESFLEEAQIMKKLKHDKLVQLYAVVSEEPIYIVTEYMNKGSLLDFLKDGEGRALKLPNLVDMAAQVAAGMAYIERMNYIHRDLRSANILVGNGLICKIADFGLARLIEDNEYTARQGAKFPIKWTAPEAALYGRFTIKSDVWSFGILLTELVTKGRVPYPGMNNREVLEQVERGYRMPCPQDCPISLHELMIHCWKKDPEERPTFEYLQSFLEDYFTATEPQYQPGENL

In general, inhibition refers to the share of the control response that was lost under treatment. As to `O=S(=O)(NCCNC/C=C/c1ccc(Br)cc1)c1cccc2cnccc12`, the inhibition in assay [1] is 64%; in assay [2] it was 22%; in assay [3], 14%; in the assay listed under Homo sapiens, 100%; in assay [4], 50%; in assay [5], 4%. In addition, in assay [6], the inhibition amounted to 29%.
